Results from ChEMBL document CHEMBL4152188, “Design, synthesis and biological evaluation of C(4) substituted monobactams as antibacterial agents against multidrug-resistant Gram-negative bacteria” (Eur J Med Chem, 2018).
Values after ≈ are worked out from the molar mass of the structure shown.

Experiments:
[1] = test system: Escherichia coli; assay: Antibacterial activity against extended-spectrum beta-lactamase producing Escherichia coli isolate 209285 after 18 hrs in presence of BPL by CLSI broth microdilution method; format: functional; conditions: isolate 209285, 18 h
Summary of the method: (§1)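 CLSI broth microdilution against clinical isolates (ESBL E. coli, KPC-2 MDR K. pneumoniae, IMP-4 MDR P. aeruginosa; five per species). Iron limitation: Mueller-Hinton broth supplemented with 16 mg/liter 2,2'-bipyridyl to complex iron and induce iron uptake systems. Read-out: MIC.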

[2] = test system: Klebsiella pneumoniae; assay: Antibacterial activity against KPC-2 producing Klebsiella pneumoniae isolate 209632 after 18 hrs in presence of BPL by CLSI broth microdilution method; format: functional; conditions: isolate 209632, 18 h; summary of the method: as §1
[3] = test system: Klebsiella pneumoniae; assay: Selectivity index, ratio of MIC for against KPC-2 producing Klebsiella pneumoniae isolate 209632 to MIC for against KPC-2 producing Klebsiella pneumoniae isolate 209632 in presence of BPL; format: functional
[4] = test system: Pseudomonas aeruginosa; assay: Antibacterial activity against IMP-4 producing Pseudomonas aeruginosa isolate 209321 after 18 hrs by CLSI broth microdilution method; format: functional; conditions: isolate 209321, 18 h
[5] = test system: Escherichia coli; assay: Antibacterial activity against Escherichia coli isolate 210737 after 18 hrs by CLSI broth microdilution method; format: functional; conditions: isolate 210737, 18 h
[6] = Intrinsic clearance in human liver microsomes assessed per g protein at 0.1 uM pre-incubated with compound followed by NADPH addition and measured after 60 mins by LC-MS/MS analysis; format: ADME, microsome; conditions: 1 h
Summary of the method: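 Liver microsomes, 0.33 mg/mL microsomal protein, with an NADP+-regenerating system. Test article at 0.1 µM, incubated at 37°C. Samples were taken at 0, 7, 17, 30 and 60 min, and parent compound was measured by MS. Half-life, intrinsic clearance (ml/min/g protein) and MF (%) are derived from parent loss.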

[7] = test system: Pseudomonas aeruginosa; assay: Selectivity index, ratio of MIC for against IMP-4 producing Pseudomonas aeruginosa isolate 209321 to MIC for against IMP-4 producing Pseudomonas aeruginosa isolate 209321 in presence of BPL; format: functional
[8] = test system: Klebsiella pneumoniae; assay: Antibacterial activity against KPC-2 producing Klebsiella pneumoniae isolate 209735 after 18 hrs by CLSI broth microdilution method; format: functional; conditions: isolate 209735, 18 h
[9] = test system: Klebsiella pneumoniae; assay: Antibacterial activity against KPC-2 producing Klebsiella pneumoniae isolate 212232 after 18 hrs in presence of BPL by CLSI broth microdilution method; format: functional; conditions: isolate 212232, 18 h; summary of the method: as §1
[10] = test system: Klebsiella pneumoniae; assay: Selectivity index, ratio of MIC for against KPC-2 producing Klebsiella pneumoniae isolate 212229 to MIC for against KPC-2 producing Klebsiella pneumoniae isolate 212229 in presence of BPL; format: functional
[11] = test system: Pseudomonas aeruginosa; assay: Selectivity index, ratio of MIC for against IMP-4 producing Pseudomonas aeruginosa isolate 208247 to MIC for against IMP-4 producing Pseudomonas aeruginosa isolate 208247 in presence of BPL; format: functional
[12] = test system: Klebsiella pneumoniae; assay: Antibacterial activity against KPC-2 producing Klebsiella pneumoniae isolate 212229 after 18 hrs in presence of BPL by CLSI broth microdilution method; format: functional; conditions: isolate 212229, 18 h; summary of the method: as §1
[13] = test system: Pseudomonas aeruginosa; assay: Antibacterial activity against IMP-4 producing Pseudomonas aeruginosa isolate 209471 after 18 hrs by CLSI broth microdilution method; format: functional; conditions: isolate 209471, 18 h
[14] = test system: Klebsiella pneumoniae; assay: Selectivity index, ratio of MIC for against KPC-2 producing Klebsiella pneumoniae isolate 212423 to MIC for against KPC-2 producing Klebsiella pneumoniae isolate 212423 in presence of BPL; format: functional
[15] = test system: Escherichia coli; assay: Antibacterial activity against extended-spectrum beta-lactamase producing Escherichia coli isolate 106342 after 18 hrs in presence of BPL by CLSI broth microdilution method; format: functional; conditions: isolate 106342, 18 h; summary of the method: as §1
[16] = test system: Escherichia coli; assay: Antibacterial activity against extended-spectrum beta-lactamase producing Escherichia coli isolate 212648 after 18 hrs in presence of BPL by CLSI broth microdilution method; format: functional; conditions: isolate 212648, 18 h; summary of the method: as §1
[17] = test system: Pseudomonas aeruginosa; assay: Antibacterial activity against IMP-4 producing Pseudomonas aeruginosa isolate 207272 after 18 hrs in presence of BPL by CLSI broth microdilution method; format: functional; conditions: isolate 207272, 18 h; summary of the method: as §1
[18] = test system: Pseudomonas aeruginosa; assay: Selectivity index, ratio of MIC for against IMP-4 producing Pseudomonas aeruginosa isolate 209471 to MIC for against IMP-4 producing Pseudomonas aeruginosa isolate 209471 in presence of BPL; format: functional
[19] = test system: Pseudomonas aeruginosa; assay: Antibacterial activity against IMP-4 producing Pseudomonas aeruginosa isolate 208247 after 18 hrs by CLSI broth microdilution method; format: functional; conditions: isolate 208247, 18 h
[20] = test system: Escherichia coli; assay: Selectivity index, ratio of MIC for against extended-spectrum beta-lactamase producing Escherichia coli isolate 208687 to MIC for extended-spectrum beta-lactamase producing Escherichia coli isolate 208687 in presence of BPL; format: functional
[21] = test system: Klebsiella pneumoniae; assay: Antibacterial activity against KPC-2 producing Klebsiella pneumoniae isolate 209735 after 18 hrs in presence of BPL by CLSI broth microdilution method; format: functional; conditions: isolate 209735, 18 h; summary of the method: as §1
[22] = test system: Klebsiella pneumoniae; assay: Selectivity index, ratio of MIC for against KPC-2 producing Klebsiella pneumoniae isolate 212232 to MIC for against KPC-2 producing Klebsiella pneumoniae isolate 212232 in presence of BPL; format: functional
[23] = test system: Escherichia coli; assay: Antibacterial activity against Escherichia coli isolate 210737 after 18 hrs in presence of BPL by CLSI broth microdilution method; format: functional; conditions: isolate 210737, 18 h; summary of the method: as §1
[24] = test system: Escherichia coli; assay: Selectivity index, ratio of MIC for against extended-spectrum beta-lactamase producing Escherichia coli isolate 212648 to MIC for extended-spectrum beta-lactamase producing Escherichia coli isolate 212648 in presence of BPL; format: functional
[25] = test system: Pseudomonas aeruginosa; assay: Antibacterial activity against IMP-4 producing Pseudomonas aeruginosa isolate 209471 after 18 hrs in presence of BPL by CLSI broth microdilution method; format: functional; conditions: isolate 209471, 18 h; summary of the method: as §1
[26] = Elimination half life in mouse liver microsomes at 0.1 uM pre-incubated with compound followed by NADPH addition and measured after 60 mins by LC-MS/MS analysis; format: ADME, microsome; conditions: read-out: beta t1/2
[27] = Metabolic bioavailability in human liver microsomes at 0.1 uM pre-incubated with compound followed by NADPH addition and measured after 60 mins by LC-MS/MS analysis; format: ADME, microsome
[28] = test system: Pseudomonas aeruginosa; assay: Selectivity index, ratio of MIC for against IMP-4 producing Pseudomonas aeruginosa isolate 212886 to MIC for against IMP-4 producing Pseudomonas aeruginosa isolate 212886 in presence of BPL; format: functional
[29] = test system: Escherichia coli; assay: Antibacterial activity against extended-spectrum beta-lactamase producing Escherichia coli isolate 208687 after 18 hrs in presence of BPL by CLSI broth microdilution method; format: functional; conditions: isolate 208687, 18 h; summary of the method: as §1
[30] = test system: Klebsiella pneumoniae; assay: Antibacterial activity against KPC-2 producing Klebsiella pneumoniae isolate 212232 after 18 hrs by CLSI broth microdilution method; format: functional; conditions: isolate 212232, 18 h
[31] = test system: Klebsiella pneumoniae; assay: Selectivity index, ratio of MIC for against KPC-2 producing Klebsiella pneumoniae isolate 209735 to MIC for against KPC-2 producing Klebsiella pneumoniae isolate 209735 in presence of BPL; format: functional
[32] = test system: Pseudomonas aeruginosa; assay: Selectivity index, ratio of MIC for against IMP-4 producing Pseudomonas aeruginosa isolate 207272 to MIC for against IMP-4 producing Pseudomonas aeruginosa isolate 207272 in presence of BPL; format: functional
[33] = test system: Escherichia coli; assay: Antibacterial activity against extended-spectrum beta-lactamase producing Escherichia coli isolate 212648 after 18 hrs by CLSI broth microdilution method; format: functional; conditions: isolate 212648, 18 h

SMILES | MIC [1] | MIC [2] | Selectivity Index [3] | MIC [4] | MIC [5] | CLint [6] | Selectivity Index [7] | MIC [8] | MIC [9] | Selectivity Index [10] | Selectivity Index [11] | MIC [12] | MIC [13] | Selectivity Index [14] | MIC [15] | MIC [16] | MIC [17] | Selectivity Index [18] | MIC [19] | Selectivity Index [20] | other results
CC(C)C(O/N=C(\C(=O)N[C@@H]1C(=O)N(S(=O)(=O)O)[C@@H]1Cn1cc(COCc2cc(=O)c(O)cn2O)nn1)c1csc(N)n1)c1cc(=O)c(O)cn1O (some centres not stated) | 8 µg/mL | 0.25 µg/mL | 8 | 8 µg/mL (≈ 10.4 µM) | 16 µg/mL (≈ 20.9 µM) | 26.2 mL/min/g | 2 | 2 µg/mL (≈ 2.61 µM) | 0.25 µg/mL | 8 | 1 | 0.25 µg/mL | 8 µg/mL (≈ 10.4 µM) | 8 | 8 µg/mL | 8 µg/mL | 2 µg/mL | 4 | 4 µg/mL (≈ 5.22 µM) | 16 | MIC [21]: 0.25 µg/mL; Selectivity Index [22]: 8; MIC [23]: 8 µg/mL; Selectivity Index [24]: 2; MIC [25]: 2 µg/mL; half-life at 0.1 µM [26]: 1.29 h; Fh at 1 h, 0.1 µM [27]: 42.8%; Selectivity Index [28]: 4; MIC [29]: 1 µg/mL; MIC [30]: 2 µg/mL (≈ 2.61 µM); Selectivity Index [31]: 8; Selectivity Index [32]: 8; MIC [33]: 16 µg/mL (≈ 20.9 µM)
CC(C)C(O/N=C(\C(=O)N[C@@H]1C(=O)N(S(=O)(=O)O)[C@@H]1CCl)c1csc(N)n1)c1cc(=O)c(O)cn1O (some centres not stated) | 0.5 µg/mL | 4 µg/mL | 1 | 8 µg/mL (≈ 14.2 µM) | 1 µg/mL (≈ 1.77 µM) | 11.1 mL/min/g | 1 | 32 µg/mL (≈ 56.6 µM) | 0.5 µg/mL | 2 | 1 | 0.25 µg/mL | 8 µg/mL (≈ 14.2 µM) | 1 | 0.25 µg/mL | 0.25 µg/mL | 4 µg/mL | 2 | 8 µg/mL (≈ 14.2 µM) | 2 | MIC [21]: 8 µg/mL; Selectivity Index [22]: 4; MIC [23]: 0.25 µg/mL; Selectivity Index [24]: 4; MIC [25]: 4 µg/mL; half-life at 0.1 µM [26]: 1.2 h; Fh at 1 h, 0.1 µM [27]: 63.9%; Selectivity Index [28]: 1; MIC [29]: 0.25 µg/mL; MIC [30]: 2 µg/mL (≈ 3.54 µM); Selectivity Index [31]: 4; Selectivity Index [32]: 2; MIC [33]: 1 µg/mL (≈ 1.77 µM)
CC(C)C(O/N=C(\C(=O)N[C@@H]1C(=O)N(S(=O)(=O)O)C12CCCC2)c1csc(N)n1)c1cc(=O)c(O)cn1O (some centres not stated) | 0.5 µg/mL | 0.25 µg/mL | 8 | 8 µg/mL (≈ 14 µM) | 0.5 µg/mL (≈ 0.876 µM) | 7.76 mL/min/g | 1 | 2 µg/mL (≈ 3.51 µM) | 0.06 µg/mL | 8 | 2 | 0.125 µg/mL | 16 µg/mL (≈ 28 µM) | 4 | 0.25 µg/mL | 0.5 µg/mL | 8 µg/mL | 1 | 16 µg/mL (≈ 28 µM) | 2 | MIC [21]: 0.25 µg/mL; Selectivity Index [22]: 16; MIC [23]: 0.06 µg/mL; Selectivity Index [24]: 2; MIC [25]: 16 µg/mL; half-life at 0.1 µM [26]: 6.25 h; Fh at 1 h, 0.1 µM [27]: 71.6%; Selectivity Index [28]: 2; MIC [29]: 0.25 µg/mL; MIC [30]: 1 µg/mL (≈ 1.75 µM); Selectivity Index [31]: 8; Selectivity Index [32]: 2; MIC [33]: 1 µg/mL (≈ 1.75 µM)
CC(C)C(O/N=C(\C(=O)N[C@@H]1C(=O)N(S(=O)(=O)O)[C@@H]1COC(N)=O)c1csc(N)n1)c1cc(=O)c(O)cn1O (some centres not stated) | 0.125 µg/mL | 2 µg/mL | 4 | 8 µg/mL (≈ 13.6 µM) | 0.25 µg/mL (≈ 0.424 µM) | 11.9 mL/min/g | 2 | 32 µg/mL (≈ 54.3 µM) | 0.25 µg/mL | 4 | 1 | 0.25 µg/mL | 8 µg/mL (≈ 13.6 µM) | 2 | 0.25 µg/mL | 0.25 µg/mL | 4 µg/mL | 1 | 4 µg/mL (≈ 6.78 µM) | 2 | MIC [21]: 8 µg/mL; Selectivity Index [22]: 4; MIC [23]: 0.25 µg/mL; Selectivity Index [24]: 4; MIC [25]: 8 µg/mL; half-life at 0.1 µM [26]: 10.3 h; Fh at 1 h, 0.1 µM [27]: 62.2%; Selectivity Index [28]: 1; MIC [29]: 0.25 µg/mL; MIC [30]: 1 µg/mL (≈ 1.7 µM); Selectivity Index [31]: 4; Selectivity Index [32]: 2; MIC [33]: 1 µg/mL (≈ 1.7 µM)
